The record followed here is ChEMBL document CHEMBL3414544, “PAINS in the assay: chemical mechanisms of assay interference and promiscuous enzymatic inhibition observed during a sulfhydryl-scavenging HTS” (J Med Chem, 2015).

The target of data set [1] is Histone acetyltransferase GCN5 (Saccharomyces cerevisiae S288c, UniProt Q03330). Nature of the data set: Inhibition of yeast histone acetyltransferase Gcn5-Ada2-Ada3 complex using tetramer and [3H]-acetyl-CoA assessed as acetate incorporation after 30 mins by liquid scintillation counting.
The target of data set [2] is Histone acetyltransferase GCN5 (Saccharomyces cerevisiae S288c) (UniProt Q03330). Nature of the data set: Inhibition of yeast histone acetyltransferase Gcn5-Ada2-Ada3 complex using tetramer and [3H]-acetyl-CoA assessed as acetate incorporation […] by liquid scintillation counting in presence of 1 mM DTT.
Data set [3] concerns the target T1, Histone acetyltransferase p300 (Homo sapiens, UniProt Q09472). Nature of the data set: Inhibition of recombinant histone acetyltransferase p300 (unknown origin) using dH3-H4 tetramer and [3H]-acetyl-CoA assessed as acetate incorporation […] by liquid scintillation counting.
The target in data set [4] is T1, Histone acetyltransferase p300. Nature of the data set: Inhibition of recombinant histone acetyltransferase p300 (unknown origin) using dH3-H4 tetramer and [3H]-acetyl-CoA assessed as acetate incorporation after 5 mins by liquid scintillation counting in presence of 1 mM DTT.
For data set [5], the target named is T2, Histone acetyltransferase RTT109 (Saccharomyces cerevisiae (strain ATCC 204508 / S288c) (Baker's yeast)) (UniProt Q07794).
T2 sequence (whole entry): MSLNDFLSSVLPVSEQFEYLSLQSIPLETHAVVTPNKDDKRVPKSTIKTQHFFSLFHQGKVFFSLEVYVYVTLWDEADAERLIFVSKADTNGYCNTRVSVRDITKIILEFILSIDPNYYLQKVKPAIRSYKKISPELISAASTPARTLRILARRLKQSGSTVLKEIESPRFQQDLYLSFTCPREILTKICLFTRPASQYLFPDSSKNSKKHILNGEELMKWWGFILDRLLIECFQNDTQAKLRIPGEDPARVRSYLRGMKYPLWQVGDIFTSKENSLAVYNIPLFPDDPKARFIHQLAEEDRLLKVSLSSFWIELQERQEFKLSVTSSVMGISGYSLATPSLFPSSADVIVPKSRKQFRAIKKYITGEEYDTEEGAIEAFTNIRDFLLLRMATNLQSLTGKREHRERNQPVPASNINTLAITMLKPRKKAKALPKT
Nature of the data set: Inhibition of Vps75-stimulated recombinant Saccharomyces cerevisiae histone acetyltransferase Rtt109 using [3H]-acetyl-CoA assessed as acetate incorporation […] by liquid scintillation counting in presence of 1 mM DTT.

The target of data set [6] is T3, Histone acetyltransferase RTT109 (Saccharomyces cerevisiae (strain ATCC 204508 / S288c) (Baker's yeast), UniProt Q07794).
T3 sequence (Q07794 whole entry): T2 sequence (whole entry)
Nature of the data set: Inhibition of Vps75-stimulated recombinant Saccharomyces cerevisiae histone acetyltransferase Rtt109 using [3H]-acetyl-CoA assessed as acetate incorporation after 30 mins by liquid scintillation counting.

The nature of data set [7]: Fluorescence quenching in HTS buffer with 20 uM 7-diethylamino-3-(4'-maleimidyl-phenyl)-4-methylcoumarin assessed as fluorescence signal reduction at 10 uM after 10 mins. The format is physicochemical.
A short description of data set [8]: Fluorescence quenching assessed as fluorescence signal reduction at 10 uM after 10 mins. Format: physicochemical. A digest of the protocol:
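CPM (20 μM final) and CoA (5 μM final) reacted to completion in assay buffer (stable plateau, usually ~5 min); adduct solution added to wells preplated with compound; shaken 5 min, equilibrated 5 min at room temperature; fluorescence intensity read as percent signal reduction versus DMSO controls. Flagged as quencher at >20% signal reduction at 10 μM final compound.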

Data set [9] can be described thus: Fluorescence quenching in HTS buffer assessed as fluorescence signal reduction at 10 uM after 10 mins. The format is physicochemical.
Data set [10] is described as follows: Fluorescence quenching in HTS buffer with […] CoA assessed as fluorescence signal reduction at 10 uM after 10 mins. Format: physicochemical.
For data set [11], the target named is T2, Histone acetyltransferase RTT109 (Saccharomyces cerevisiae (strain ATCC 204508 / S288c) (Baker's yeast)). Nature of the data set: Inhibition of Vps75-stimulated recombinant Saccharomyces cerevisiae histone acetyltransferase Rtt109 assessed as H3K27 acetylated product at […] after 45 mins by Slot bolt inhibiton assay.
For data set [12] the target is unchanged. Nature of the data set: Inhibition of Vps75-stimulated recombinant Saccharomyces cerevisiae histone acetyltransferase Rtt109 assessed as H3K56 acetylated product at […] after 45 mins by Slot bolt inhibiton assay.
Data set [13] deals with T3, Histone acetyltransferase RTT109. Nature of the data set: Inhibition of Vps75-stimulated recombinant Saccharomyces cerevisiae histone acetyltransferase Rtt109 using Asf1-dH3-H4 as substrate assessed as coenzyme A production after 45 mins by CPM based HTS assay. Summed up: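 Recombinant Rtt109–Vps75 at 50 nM, with Asf1–dH3–H4 as substrate and acetyl-CoA as acetyl donor. Buffer contained freshly prepared 0.01% Triton X-100. The CoA product was detected by fluorescence of its CPM adduct. Plates had Z′ ≥0.5. IC50 came from a four-parameter variable-slope fit.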

The target in data set [14] is T4, Lupus La protein (Homo sapiens) (UniProt P05455).
T4 sequence (whole entry): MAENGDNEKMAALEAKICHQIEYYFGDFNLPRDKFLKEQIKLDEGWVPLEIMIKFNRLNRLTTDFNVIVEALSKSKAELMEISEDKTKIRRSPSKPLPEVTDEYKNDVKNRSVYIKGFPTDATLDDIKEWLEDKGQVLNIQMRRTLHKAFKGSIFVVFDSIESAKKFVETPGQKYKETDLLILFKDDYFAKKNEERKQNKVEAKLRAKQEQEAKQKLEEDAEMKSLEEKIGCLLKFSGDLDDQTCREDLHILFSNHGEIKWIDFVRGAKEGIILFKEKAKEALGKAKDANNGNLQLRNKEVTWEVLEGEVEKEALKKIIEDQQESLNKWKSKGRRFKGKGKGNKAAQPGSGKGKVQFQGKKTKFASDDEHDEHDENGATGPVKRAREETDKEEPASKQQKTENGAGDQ
Nature of the data set: Induction of thiol reactivity with La protein (unknown origin) using […] assessed as protein reactivity by ALARM NMR in presence of 20 mM DTT. A digest of the protocol: (§1)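 ALARM NMR with recombinant La antigen expressed in E. coli Rosetta, 15N-labelled and 13C-labelled at Leu/Ile δ-methyl and Val γ-methyl groups; protein pre-reduced with 20 mM DTT then dialysed DTT-free under N2.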

Data set [15] deals with T4, Lupus La protein (Homo sapiens). The data set is described as follows: Induction of thiol reactivity with La protein (unknown origin) using […] assessed as protein reactivity by ALARM NMR. Summed up:
as §1

Molecules are shown by their SMILES. The source made the active and inactive calls. Unless noted, the calls are words filed in the database; no cut-off is given here.

T1 sequence (Q09472 whole entry): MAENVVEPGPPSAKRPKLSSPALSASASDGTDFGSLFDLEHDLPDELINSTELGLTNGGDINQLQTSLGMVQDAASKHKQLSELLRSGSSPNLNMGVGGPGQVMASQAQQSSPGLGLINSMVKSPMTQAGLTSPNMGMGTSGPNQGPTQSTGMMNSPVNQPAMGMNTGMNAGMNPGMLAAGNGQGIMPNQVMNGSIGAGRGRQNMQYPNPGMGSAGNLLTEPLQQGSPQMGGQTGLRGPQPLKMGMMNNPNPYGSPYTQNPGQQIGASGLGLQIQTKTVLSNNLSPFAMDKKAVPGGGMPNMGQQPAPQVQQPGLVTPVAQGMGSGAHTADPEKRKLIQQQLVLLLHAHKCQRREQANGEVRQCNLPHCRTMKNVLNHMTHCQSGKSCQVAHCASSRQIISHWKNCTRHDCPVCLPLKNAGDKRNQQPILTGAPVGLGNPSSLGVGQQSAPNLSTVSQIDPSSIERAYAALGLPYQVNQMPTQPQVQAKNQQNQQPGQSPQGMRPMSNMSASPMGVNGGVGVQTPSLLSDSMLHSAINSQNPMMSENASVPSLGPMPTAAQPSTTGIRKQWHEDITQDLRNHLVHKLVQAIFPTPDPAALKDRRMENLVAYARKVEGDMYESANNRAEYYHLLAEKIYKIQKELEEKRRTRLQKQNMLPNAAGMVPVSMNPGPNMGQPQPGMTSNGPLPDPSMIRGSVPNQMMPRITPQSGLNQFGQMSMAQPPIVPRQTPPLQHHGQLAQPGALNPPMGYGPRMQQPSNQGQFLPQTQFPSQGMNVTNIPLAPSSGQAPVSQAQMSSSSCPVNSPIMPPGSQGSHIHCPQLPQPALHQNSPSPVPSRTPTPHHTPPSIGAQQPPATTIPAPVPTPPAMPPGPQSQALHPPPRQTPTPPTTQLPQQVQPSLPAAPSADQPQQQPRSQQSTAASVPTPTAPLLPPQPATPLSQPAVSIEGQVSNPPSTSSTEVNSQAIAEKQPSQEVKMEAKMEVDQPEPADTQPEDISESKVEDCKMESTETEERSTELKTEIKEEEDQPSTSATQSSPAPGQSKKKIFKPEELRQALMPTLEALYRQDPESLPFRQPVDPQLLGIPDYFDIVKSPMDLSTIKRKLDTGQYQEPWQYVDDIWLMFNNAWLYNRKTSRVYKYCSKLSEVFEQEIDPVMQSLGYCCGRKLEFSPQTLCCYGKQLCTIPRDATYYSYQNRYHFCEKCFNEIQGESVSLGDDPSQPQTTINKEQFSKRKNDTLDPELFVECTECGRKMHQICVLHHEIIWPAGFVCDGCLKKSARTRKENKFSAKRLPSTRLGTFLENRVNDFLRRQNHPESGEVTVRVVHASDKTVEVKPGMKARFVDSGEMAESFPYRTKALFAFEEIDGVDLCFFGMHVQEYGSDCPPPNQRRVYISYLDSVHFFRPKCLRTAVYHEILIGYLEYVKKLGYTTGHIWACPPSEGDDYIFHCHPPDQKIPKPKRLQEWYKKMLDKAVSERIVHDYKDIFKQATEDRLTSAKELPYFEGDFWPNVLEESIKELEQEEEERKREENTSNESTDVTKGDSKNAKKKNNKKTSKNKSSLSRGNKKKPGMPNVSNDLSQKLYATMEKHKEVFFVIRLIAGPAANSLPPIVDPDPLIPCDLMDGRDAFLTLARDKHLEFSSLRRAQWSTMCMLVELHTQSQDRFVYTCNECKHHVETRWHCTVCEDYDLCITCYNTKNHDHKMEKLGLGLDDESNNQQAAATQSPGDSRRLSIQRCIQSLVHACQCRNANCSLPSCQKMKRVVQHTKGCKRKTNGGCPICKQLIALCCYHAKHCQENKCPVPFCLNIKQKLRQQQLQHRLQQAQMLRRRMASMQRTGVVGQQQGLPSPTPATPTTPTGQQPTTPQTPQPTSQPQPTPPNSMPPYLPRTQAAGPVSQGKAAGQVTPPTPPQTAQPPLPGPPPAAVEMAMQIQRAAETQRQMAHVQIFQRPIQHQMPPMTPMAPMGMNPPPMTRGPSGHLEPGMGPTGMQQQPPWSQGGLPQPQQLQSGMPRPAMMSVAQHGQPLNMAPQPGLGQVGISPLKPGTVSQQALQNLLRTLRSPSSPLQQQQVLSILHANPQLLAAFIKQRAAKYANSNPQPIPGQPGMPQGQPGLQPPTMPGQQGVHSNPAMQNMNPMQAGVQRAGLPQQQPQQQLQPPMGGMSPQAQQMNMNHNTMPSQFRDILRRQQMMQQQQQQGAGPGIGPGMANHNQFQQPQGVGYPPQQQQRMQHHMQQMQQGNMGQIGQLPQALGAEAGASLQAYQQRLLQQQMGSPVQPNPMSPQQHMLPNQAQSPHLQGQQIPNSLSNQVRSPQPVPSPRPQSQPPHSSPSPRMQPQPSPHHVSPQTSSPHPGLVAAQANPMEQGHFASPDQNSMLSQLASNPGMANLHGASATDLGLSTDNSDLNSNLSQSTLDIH
Sequence of Histone acetyltransferase GCN5 (Saccharomyces cerevisiae S288c) (Q03330 whole entry): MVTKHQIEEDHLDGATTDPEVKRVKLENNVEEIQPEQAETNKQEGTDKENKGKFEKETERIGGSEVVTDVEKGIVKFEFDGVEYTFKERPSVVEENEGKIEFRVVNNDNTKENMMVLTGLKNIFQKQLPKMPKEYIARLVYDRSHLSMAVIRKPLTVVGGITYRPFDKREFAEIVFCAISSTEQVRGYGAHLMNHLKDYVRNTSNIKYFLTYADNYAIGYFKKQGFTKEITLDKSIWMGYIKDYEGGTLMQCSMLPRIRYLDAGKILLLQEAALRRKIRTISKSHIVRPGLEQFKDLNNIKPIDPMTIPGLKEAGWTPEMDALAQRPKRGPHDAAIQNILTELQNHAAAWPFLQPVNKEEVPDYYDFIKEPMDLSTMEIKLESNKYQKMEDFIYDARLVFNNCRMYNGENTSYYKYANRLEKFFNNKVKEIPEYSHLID
Sequence of Histone acetyltransferase GCN5 (Q03330 whole entry): as above

Take `CCN(CC)c1ccc2c(C)c(-c3ccc(N4C(=O)C=CC4=O)cc3)c(=O)oc2c1`: the IC50 was 1.1 µM in data set [1] (read-out: IC50), 260 nM in [3] (read-out: IC50) and 260 nM in data set [6] (read-out: IC50). Moreover, the result in data set [2], in data set [4] and in [5] was Active.
On to `Cc1ccc(-c2nc(N)s[n+]2-c2ccccc2)cc1.[Br-]`, for which the values for the IC50 in [1] (read-out: IC50) and in data set [3] (read-out: IC50) were 5.3 µM and 1800 nM, respectively. Moreover, the Activity result in data set [7], in data set [8], in data set [9] and in data set [10] was “Not Active” each time. Further, the outcome in [2], in data set [11], in data set [4], in data set [5] and in [12] was Active.
Regarding `O=C(O)CSc1cc(NS(=O)(=O)c2ccc(Br)cc2)c2ccccc2c1O`, the IC50 in data set [1] (read-out: IC50) is 1.2 µM; in data set [3] (read-out: IC50), 330 nM; in [13] it was “Not Active”; in data set [6] (read-out: IC50), 130 nM. Moreover, the Activity entry is recorded as “Active” in data set [7], “Not Active” in [8], “Not Active” in data set [9] and “Not Active” in [10]. The outcome in data set [2] and in data set [4] was Active.
On to `Cc1ccc(N2C(=O)CC(Sc3nncn3-c3ccccc3)C2=O)cc1` (configuration not stated), for which the IC50 amounted to 27 µM in [1] (read-out: IC50), 9800 nM in [3] (read-out: IC50), 11 µM in data set [13] (read-out: IC50) and 8600 nM in data set [6] (read-out: IC50). Further, the Activity result in data set [7], in [8], in data set [9] and in [10] was “Not Active” each time. Moreover, the result in data set [2], in [11], in [4], in [5] and in data set [12] was Active.
Consider `O=S(=O)(Nc1cc(Sc2nc[nH]n2)c(O)c2ccccc12)c1ccc(Br)cc1`, for which the values for the IC50 in data set [1] (read-out: IC50) and in [3] (read-out: IC50) were 5.2 µM and 1100 nM, respectively. Further, the Activity entry in data set [7], in data set [8], in [9] and in data set [10] was “Not Active” throughout. Also, the result in [2], in data set [11], in data set [4], in [5] and in [12] was Active.
As for `OC(Cn1cncn1)(Cn1cncn1)c1ccc(F)cc1F` [FLUCONAZOLE], the IC50 entry in [1], in data set [3], in data set [13] and in data set [6] was “Not Active” throughout. Also, the result in data set [2], in [4] and in data set [5] was inactive.
On to `O=[N+]([O-])c1c(Sc2nnnn2-c2ccccc2)cc(Cl)c2nonc12`, for which the IC50 in data set [1] (read-out: IC50) worked out at 1.6 µM; in [3] (read-out: IC50), 1100 nM; in [13] (read-out: IC50) it was 2.3 µM; in data set [6] (read-out: IC50) it was 770 nM. The Activity result in data set [7], in data set [8], in data set [9] and in [10] was “Not Active” throughout. Also, the outcome in data set [2], in [11], in data set [4], in [5] and in data set [12] was Active.
In the case of `O=S1(=O)C=C(Sc2nnc(-c3ccncc3)o2)c2ccccc21`, the IC50 in data set [1] (read-out: IC50) was found to be 3.7 µM; in data set [3] (read-out: IC50), 6200 nM. Besides, the Activity entry in data set [7], in data set [8], in data set [9] and in data set [10] was “Not Active” each time. Also, the outcome in [2], in data set [11], in [4], in data set [5] and in data set [12] was Active.
Consider `CNc1nc(-c2ccccc2)[n+](-c2ccc(C)cc2)s1.[Br-]`, for which the IC50 was determined as 8.1 µM in [1] (read-out: IC50) and 2000 nM in data set [3] (read-out: IC50). In addition, the Activity entry in [7], in [8], in [9] and in [10] was “Not Active” each time. Further, the outcome in [2], in data set [11], in data set [4], in [5] and in [12] was Active.
Regarding `O=S(=O)(Nc1cc(Sc2ncn[nH]2)c(O)c2ccccc12)c1ccc2ccccc2c1`, the result in data set [2], in [11], in data set [4], in data set [15], in [5] and in [12] was Active. Further, the result in data set [14] was inactive.
In the case of `COc1ccc(-c2nnc(SC3CC(=O)N(c4ccc(Cl)cc4)C3=O)[nH]2)cc1` (configuration not stated), the IC50 was 6.7 µM in data set [1] (read-out: IC50) and 2800 nM in data set [3] (read-out: IC50). Further, the Activity result in [7], in data set [8], in data set [9] and in data set [10] was “Not Active” each time. For the same molecule, the outcome in data set [2], in [11], in [4], in [5] and in data set [12] was Active.
Consider `O=S1(=O)C=C(Sc2nnc(-c3ccccc3)o2)c2ccccc21`, for which the IC50 came to 11 µM in data set [1] (read-out: IC50) and 11000 nM in [3] (read-out: IC50). For the same molecule, the Activity entry in [7], in data set [8], in data set [9] and in [10] was “Not Active” in each case. The outcome in [2], in [11], in data set [4], in data set [5] and in data set [12] was Active.
